Measurements published in ChEMBL document CHEMBL1148326, “Chemometric studies on the bactericidal activity of quinolones via an extended VolSurf approach” (2004).

Key:
Assay type in all cases: functional
Enterococcus faecalis [1] = assay: Antibacterial activity was evaluated against Enterococcus faecalis
In short: (§1)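 MIC against aerobic bacteria, measured at Bayer AG, by standard agar dilution or broth microdilution per NCCLS M7-A5 guidelines. MIC taken as lowest concentration visibly inhibiting growth after in vitro incubation, read when untreated culture growth becomes visible; expressed as log 1/C.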

Escherichia coli = assay: Antibacterial activity was evaluated against Escherichia coli; in short: as §1
Staphylococcus aureus = assay: Antibacterial activity was evaluated against Staphylococcus aureus; in short: as §1
Pseudomonas aeruginosa = assay: Antibacterial activity was evaluated against Pseudomonas aeruginosa; in short: as §1
Enterococcus faecalis [2] = assay: Antibacterial activity evaluated against Enterococcus faecalis; in short: as §1

COc1c(N2C[C@@H]3CCCN[C@@H]3C2)c(F)cc2c(=O)c(C(=O)O)cn(C3CC3)c12 [MOXIFLOXACIN]
Log 1/C (Enterococcus faecalis [1]): 6.55
Log 1/C (Escherichia coli): 7.46
Log 1/C (Staphylococcus aureus): 7.16
Log 1/C (Pseudomonas aeruginosa): 5.64

C[C@@]12CN(c3c(F)cc4c(=O)c(C(=O)O)cn(C5C[C@@H]5F)c4c3F)C[C@@H]1CCCN2 (some centres not stated)
Log 1/C (Enterococcus faecalis [1]): 6.86
Log 1/C (Escherichia coli): 7.46
Log 1/C (Staphylococcus aureus): 7.16
Log 1/C (Pseudomonas aeruginosa): 6.25

C[C@H]1COc2c(N3CCN(C)CC3)c(F)cc3c(=O)c(C(=O)O)cn1c23.C[C@H]1COc2c(N3CCN(C)CC3)c(F)cc3c(=O)c(C(=O)O)cn1c23.O [LEVOFLOXACIN]
Log 1/C (Escherichia coli): 7.41
Log 1/C (Staphylococcus aureus): 6.5
Log 1/C (Enterococcus faecalis [2]): 6.2
Log 1/C (Pseudomonas aeruginosa): 6.2

CCOc1c(F)cc2c(=O)c(C(=O)O)cn(C(C)(C)CF)c2c1Cl
Log 1/C (Escherichia coli): 4.35
Log 1/C (Staphylococcus aureus): 4.95
Log 1/C (Enterococcus faecalis [2]): 4.05
Log 1/C (Pseudomonas aeruginosa): 3.45

O=C(O)c1cn(C2C[C@@H]2F)c2c(Cl)c(N3C[C@H]4CCCN[C@H]4C3)ccc2c1=O (some centres not stated)
Log 1/C (Escherichia coli): 7.13
Log 1/C (Staphylococcus aureus): 6.51
Log 1/C (Enterococcus faecalis [2]): 6.51
Log 1/C (Pseudomonas aeruginosa): 5.61

O=C(O)c1cn(C(CF)CF)c2cc(N3C[C@@H]4CCCN[C@@H]4C3)c(F)cc2c1=O
Log 1/C (Escherichia coli): 5.61
Log 1/C (Staphylococcus aureus): 5.01
Log 1/C (Enterococcus faecalis [2]): 5.01
Log 1/C (Pseudomonas aeruginosa): 4.11

O=C(O)c1cn(C2CC2)c2c(F)c(N3C[C@H]4CCCN[C@H]4C3)c(F)cc2c1=O
Log 1/C (Escherichia coli): 7.45
Log 1/C (Staphylococcus aureus): 6.84
Log 1/C (Enterococcus faecalis [2]): 6.53
Log 1/C (Pseudomonas aeruginosa): 5.63

O=C(O)c1cn(C2CC2)c2c(F)c(N3C[C@@H]4CCCN[C@@H]4C3)c(F)cc2c1=O
Log 1/C (Escherichia coli): 8.02
Log 1/C (Staphylococcus aureus): 7.44
Log 1/C (Enterococcus faecalis [2]): 6.84
Log 1/C (Pseudomonas aeruginosa): 6.23
